Compound activity deposited in PubChem BioAssay by several laboratories.
PMI act satM6P: PMI (human) activation, high substrate. AID 1216. coupled PMI enzyme assay, resazurin fluorescence, 20 min; hits give high values; 1 = untreated enzyme, 0 = substrate-free blank. activation factor at 20 µM. P34949. 190,000 tested, 0.34% active;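 active = activation factor of 2 or more at 20 µM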
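Material: human phosphomannose isomerase with PGI, G6PDH, diaphorase coupling enzymes / Reagent: Man-6-P substrate 1.0 mM / Dosing: single compound dose of 20 µM, 1% DMSO final / Incubation: enzyme reaction with compound 20 min at room temperature / Signal: resorufin fluorescence (Ex 544/Em 590 nm) from resazurin via diaphorase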
m-calpain inh: calpain II (pig) inhibition; 220,000 tested, 0.37% active; AID 1236; inhibition, % at 16 µM; purified calpain II, fluorogenic peptide substrate, 30 min;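 active = inhibition above about 50%, limit read from the data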
PMI activator: activators of human phosphomannose isomerase; P34949; purified human PMI, coupled resazurin fluorescence, 20 min; hits give high values; 1 = vehicle control, 0 substrate-free wells; activation factor at 20 µM; 190,000 tested, 0.005% active; AID 1214;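 active = activation factor of 2 or more at 20 µM, relative to plate controls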
WT yeast gro inh: growth inhibition of WT yeast, mitochondrial fusion screen. mitochondrial fusion phenotypic screen, WT strain. inhibition, % at 10 µM. 190,000 tested, 2.1% active. AID 1362; in the data active = inhibition above about 58%; tested in S. cerevisiae
Lmaj promast: reduces viability of Leishmania major promastigotes. resazurin fluorescence viability. inhibition, % at 10 µM. 200,000 tested, 9% active; in the data active = inhibition above about 50%;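 note: promastigotes grown with compound for 44 hours at 28 °C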
Rad51 HR inh: blocks human Rad51 in homologous recombination; Q06609; hRad51 DNA strand exchange, fluorescence dequenching; inhibition, % at 10 µM; 200,000 tested, 0.085% active; AID 1385;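 active = inhibition above 40% at the single screening dose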;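 note: 0% = DMSO control wells and 100% = blanks with heterologous ssDNA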
Target sequence (Q06609 whole entry, looked up): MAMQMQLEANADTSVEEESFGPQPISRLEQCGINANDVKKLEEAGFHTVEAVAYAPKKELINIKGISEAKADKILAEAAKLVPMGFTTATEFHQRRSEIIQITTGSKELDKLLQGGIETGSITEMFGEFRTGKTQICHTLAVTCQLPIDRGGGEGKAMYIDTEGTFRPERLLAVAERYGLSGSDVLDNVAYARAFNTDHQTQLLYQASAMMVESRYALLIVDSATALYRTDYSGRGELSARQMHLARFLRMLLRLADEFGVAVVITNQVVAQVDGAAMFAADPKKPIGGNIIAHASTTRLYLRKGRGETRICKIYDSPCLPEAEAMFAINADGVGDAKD
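Material: human Rad51–ssDNA filaments; Probe or stimulus: labelled 47-mer dsDNA for strand exchange; Doses: single 10 µM dose; Incubation: 37 °C 15-min filament assembly, 30-min compound preincubation, 15-min exchange; Technique: FRET fluorescence dequenching, excitation 485 nm, emission 520 nm; Measure: Fluorescence-based percent inhibition, control- and blank-normalised; Benchmarks: plate control and blank wells.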
Numbers without * were called inactive; x = not tested or not shown. The list is not random: actives were taken first. Their share in the collection is about 9.8%.

SMILES | PMI act satM6P | m-calpain inh | PMI activator | WT yeast gro inh | Lmaj promast | Rad51 HR inh
Cc1n[nH]c(C)c1S(=O)(=O)N(CC(=O)Nc1ccc2c(c1)OCCO2)c1ccc(C(C)C)cc1 | 1 | -7 | 1 | -1 | 56* | 3
Cc1ccc(NC(=O)/C(=C/c2cccs2)NC(=O)c2ccco2)c(C)c1 | 1 | 20 | 1 | -2 | -5 | x
CC(CCc1ccccc1)NCC#N (centres undefined) | x | -10 | x | x | x | 5
O=C1CNC(=O)/C(=C/c2ccco2)N1 | 1.1 | 6 | 1.5 | -1 | 2 | -1
N#CC1=C(N)NC(SCC(=O)c2ccc(Cl)cc2)=C(C#N)C12CCCC2 | 1.5 | 19 | 1.2 | 17 | 11 | 13
Cn1ncc(Br)c1N1C(=O)CCC1=O | x | 7 | x | x | x | -3
O=c1c2c(nc3nc(NCc4ccccc4Cl)[nH]n13)CCC2 | 1.1 | -4 | 1.1 | -5 | -7 | -2
CCOC(=O)C1=C(O)/C(=C/c2ccc(OCC(=O)O)c(OCC)c2)SC1=Nc1ccccc1 | 1.1 | -99 | 1 | -3 | 11 | 8
CS(=O)(=O)N(CC(O)CON=C1c2ccccc2-c2ccccc21)c1ccc(F)cc1 (centres undefined) | 0.9 | -15 | 0.8 | -13 | -2 | 8
CCCn1cnc2c(=S)nc(N)[nH]c21 | x | 10 | x | x | x | -17
CCCNc1nc(N2CCCC2)nc(N2CCCC2)n1 | x | -11 | x | 31 | 89* | 4
Cc1ccc(N2CCN(CC(O)COc3ccc([N+](=O)[O-])cc3)CC2)cc1 (centres undefined) | 1 | 27 | 1 | 15 | 97* | x
CCCS(=O)(=O)c1c(S(=O)(=O)CCC)c2c(C)cccn2c1C(=O)OC | 1.2 | -66 | 1.1 | -9 | -4 | -5
COCC(C)N=C1NN=C(c2cc(C)n(Cc3ccccc3Cl)c2C)CS1 (centres undefined) | 1.1 | 27 | 1.1 | 44 | 64* | -8
Cc1cccc(/C=N\NC(=O)c2ccc(Cl)cc2)c1O | 1.1 | -10 | 1 | -7 | 72* | 8
Nc1nc(SCC(=O)Nc2ccc(Cl)c(S(=O)(=O)N3CCOCC3)c2)n[nH]1 | x | 26 | x | x | x | -20
C/C(CCN1CCc2nc(-c3ccccc3)c(-c3ccccc3)cc2C1)=N\OC[C@@H](C)[C@H](OCc1ccccc1)C(C)C | 1.3 | 30 | 1.2 | 61* | 4 | -9
O=C(CSc1ccc(Cl)cc1)Nc1cccc(-c2nc3ncccc3o2)c1 | 1 | -39 | 0.9 | 19 | 7 | x
Cc1sc(NC(=O)CN2CCOCC2)nc1-c1ccc2c(c1)CCN2S(=O)(=O)c1ccccc1 | 1 | 0 | 0.9 | x | 97* | 10
CC1=NC(Nc2nc(C)c3ccccc3n2)=NC(C)(C)C1 | 1 | -10 | 0.9 | 24 | 98* | 1
O=C(NC(c1ccc(Cl)cc1)c1cc(Cl)c2cccnc2c1O)c1cccnc1 (centres undefined) | 1 | -7 | 1 | 0 | 99* | 22
CC(OC(=O)Cc1c(F)cccc1Cl)C(=O)NCCC1=CCCCC1 (centres undefined) | 1 | -3 | 1 | -13 | 52* | -2
N=c1c(C(=O)NCc2ccco2)cc2c(=O)n3ccccc3nc2n1Cc1ccccc1 | 1 | -210 | 0.9 | 6 | 25 | 11
CCOc1cc(CNc2cccc3ccccc23)cc(Br)c1OCC(=O)NC(C)(C)C | 0.8 | 9 | 0.8 | -3 | 15 | -1
COc1ccc(CNS(=O)(=O)c2ccc(C3CNC(=O)C3)cc2)cc1 (centres undefined) | 1.1 | -24 | 1 | -14 | 0 | 2
SMILES | PMI act satM6P | m-calpain inh | PMI activator | WT yeast gro inh | Lmaj promast | Rad51 HR inh
COc1ccccc1N1CCN(C(=O)/C=C/c2ccc(C)cc2)CC1 | 1.1 | 7 | 1.1 | -10 | 55* | -1
CC1CCCN(CC(O)COC(c2ccccc2)c2ccccc2)C1 (centres undefined) | 1 | 21 | 1 | 8 | 99* | -2
CCOC(=O)C1CCCN(c2oc(-c3ccc(OC)cc3)nc2C#N)C1 (centres undefined) | 0.9 | -277 | 0.9 | 0 | 27 | 2
CCCCC(=O)N(CCOC)c1nnc(-c2ccccc2C)s1 | 0.9 | 24 | 0.9 | -3 | 9 | 0
Cc1ccc(C(=O)N/C(=C/c2ccco2)C(=O)OCN2C(=O)c3ccccc3C2=O)cc1 | 0.9 | -1 | 0.9 | -4 | 61* | 5
COC(=O)[C@@]1(Cc2ccc(F)cc2)[C@H]2c3cc(C(=O)N4CCCC4)n(CCc4c[nH]c5ccc(OC)cc45)c3C[C@H]2CN1C(=O)c1ccccc1 | 0.9 | -94 | 0.9 | 20 | 79* | x
CC(=O)C(Cc1cccc(F)c1)(Cc1cccc(F)c1)C(C)=O | 0.9 | 7 | 0.9 | -4 | -9 | -2
CCc1ccc2[nH]c(=O)c(CN(CCN(C)C)C(=O)Nc3ccccc3OC)cc2c1 | 1 | -14 | 1.2 | 6 | 3 | 4
C/C(=N\NS(=O)(=O)c1ccccc1)c1cc(Cl)cc(Cl)c1O | 1.1 | -52 | 1.2 | 4 | -5 | 9
Cc1cc(Nc2ccccc2)nc2cc(O)ccc12 | 1 | -14 | 1.1 | 62* | 83* | 0
CCc1nnc(NS(=O)(=O)c2ccc(N=Cc3c(C)[nH]n(-c4ccc(C)c(C)c4)c3=O)cc2)s1 | 1 | -1 | 1 | 63* | -6 | -4
O=Nc1c(-c2cccc([N+](=O)[O-])c2)nc2ncccn12 | x | 16 | x | x | x | -10
c1ccc(-c2ccc(OCCCNC3CCCC3)cc2)cc1 | 0.9 | 8 | 0.9 | 46 | 100* | -13
Cc1ccc(-c2nnc(SCc3ccc(C#N)cc3)n2Cc2ccco2)cc1 | 1 | 3 | 0.9 | 13 | 66* | -6
COc1ccc(N=C2C(=O)N3c4c(cccc42)C(C)=CC3(C)C)cc1 | 0.5 | 26 | 0.7 | -11 | 97* | -13
COc1ccc(NS(=O)(=O)c2cccc(Cl)c2)cc1S(=O)(=O)N1CCCCC1 | 1.1 | 10 | 1 | 21 | 59* | -8
CCOC(=O)C1CCN(Cc2ccc(OC)c(C)c2OC)CC1 | 1.1 | 17 | 1 | -9 | 64* | -1
Cc1cc(Cl)ccc1OCC(O)CN1C(C)CCCC1C (centres undefined) | 1 | 22 | 1.1 | 11 | 91* | -2
COC(=O)C1CCN(Cc2ccc(C)cc2)CC1 | 1 | -3 | 1 | 4 | 91* | -3
O=[N+]([O-])c1cc(S(=O)(=O)N2CCCCCC2)ccc1Cl | 1 | 18 | 1 | -3 | 27 | -115
Cc1ccccc1-c1nc(CN2CCC(C(=O)NCCCN3CC(C)CC(C)C3)CC2)c(C)o1 (centres undefined) | 1.1 | -37 | 1.1 | -13 | 76* | -3
CCN(CC)CCCNC(=O)CSc1c2c(nc3cc(Cl)ccc13)CCCC2 | 1.1 | 10 | 1 | -5 | 100* | -5
